# From PubChem
# T cruzi repl: blocks replication of Trypanosoma cruzi. inhibition, % (concentration not given with the values). hit rate 1.4% among 300,000. T. cruzi beta-gal in NIH3T3, luminescence, 90 h;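 active means mean inhibition across valid replicates above about 55%, limit read from the data; inconclusive means mean below that limit but half or more replicates reach it; inactive means mean below it, under half of replicates reach it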;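 further: signal also drops with host cell toxicity which is not excluded here; 0% = plate median of DMSO wells and 100% = zero luminescence signal; higher percent means less beta-gal luminescence so fewer parasites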
#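 assay system = mouse NIH/3T3 fibroblasts infected with β-gal-expressing T. cruzi Tulahuen C4 | input = 5,000 NIH/3T3 host cells per well | buffer or medium = DMEM plus 2% FBS | timing = 3 h host attachment, then at least 90 h co-culture | measured by = GalScreen luminescence, 60 min | evaluation = luminescence reflecting intracellular parasite burden, expressed as percent inhibition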
# HSF-1 act: increases HSF-1 driven luciferase reporter signal | NIH3T3-HGL HSF-1 luciferase reporter, MG132, 8 h; 100% = twice DMSO control signal | hit rate 1.7% among 300,000 | activation, % at 9 µM;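 active means mean replicate activation of at least 50% with a set share of replicates each reaching 50%; inconclusive means only one of those two conditions met; inactive means mean below 50% and too few replicates reaching it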;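 further: 0% = median of the neutral control wells and 100% = twice that signal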
# Calb FLC: C. albicans growth modulation with fluconazole | hit rate 0.57% among 300,000 | growth inhibition, % (test concentration not listed) | C. albicans CaCi-2 + fluconazole, Alamar Blue growth, 48 h;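 active means growth inhibition above about 58% in most replicates, limit read from the data, passing the limit was not always enough; inconclusive means exactly half the replicates above a set limit; inactive means most replicates below a set limit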;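 further: all wells also contain fluconazole at 8 µg/ml as a sub-toxic cotreatment; 0% = median of DMSO wells and 100% = median of geldanamycin control wells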
# HSF1 inhib: HSF1 inhibition | NIH3T3-HGL HSE-luciferase, MG132-induced, luminescence 8 h; stronger effect = lower value | activity change, negative = inhibition, % at 7.5 µM (by protocol) | AID 2098 | hit rate 0.77% among 300,000;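 active means more than half of replicate wells show activity change below -50%, luminescence cut by over half; inconclusive means some wells, but at most half, below -50%; inactive means no replicate well below -50%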;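 further: luciferase reports HSF-1 transcriptional activity via heat shock element; 0% = median of DMSO wells and -100% = zero luminescence signal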
# HIF act: HIF pathway transcriptional activation | U2OS HRE-luciferase reporter, luminescence; normalized: DMSO 0%, desferrioxamine 100% | activation, % at 7.5 µM (by protocol) | hit rate 0.32% among 300,000 | AID 1910;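 active means mean activation of at least 10% of the iron chelator positive control signal, with at least half of replicates also reaching 10%; inconclusive means mean and replicate majority disagree about reaching 10%; inactive means mean and most replicates under 10%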
# The depositor's hits bear a star; ? = inconclusive; · = no result given. A selection: hits, their analogues and other compounds. The true share with any hit is near 4.4%.
SMILES,T cruzi repl,HSF-1 act,Calb FLC,HSF1 inhib,HIF act
CCOC(=O)C(=CNc1ccc(Oc2cccnc2)nc1)C(=O)OCC,3,-8,2,-5,0
CC[n+]1ccccc1/C=C/c1ccc(N(C)C)cc1,59*,12,-56,8,0
COc1ccc(/C=C2\SC(=S)N(NS(=O)(=O)c3ccc(C)cc3)C2=O)c(OC)c1,-6,-3,52,-9,1
O=C(CNC(=O)C1CCCCC1)OCC(=O)c1ccc(Br)cc1,-3,65*,1,16,3
O=C(O)CNc1nc(Cl)ccc1[N+](=O)[O-],-9,-5,16,-6,-47
CC(CCCC(C)(C)O)NCc1cn[nH]c1-c1ccc2c(c1)OCO2 (stereo unspecified),-8,1,-3,-3,-1
C=CCn1c(O)c(N=NC(=O)OCC)c2ccccc21,1,29,6,0,0
COc1cccc(NC(=O)Nc2nnc(Cc3ccccc3F)s2)c1,12,-74,-3,-67*,1
CC(=O)c1cccc(NC(=O)COC(=O)c2ccc(S(C)(=O)=O)c([N+](=O)[O-])c2)c1,5,48,12,25,5
O=C(CSc1nnc(-c2ccco2)o1)NC1CCCCC1,-2,18,-15,-6,-1
COCc1[nH]nc2c1C1(CCSCC1)C(C#N)=C(N)O2,-9,-88,-8,-85*,0
O=C(NNC(=S)Nc1ccc(F)c(Cl)c1)c1ccccc1Br,2,44,107*,24,2
CCc1ccc(N2C(=O)CC(NNc3nc4ccccc4s3)C2=O)cc1 (stereo unspecified),-1,220*,3,162,0
Cc1ccnc(NC(=O)Nc2ccc(F)cc2)c1,1,61*,-9,29,1
O=C(Nc1ccccc1)c1ccc(-c2ccccc2)s1,13,13,-9,19,5
COc1ccc(Cl)cc1NC(=O)CCn1c(=O)oc2ccccc21,-7,11,3,15,-1
COc1ccc(/C=C/C(=O)c2cc(Br)ccc2O)cc1OC,0,66*,1,28,4
CN(C)CCCNC(=O)/C(=C/c1ccc(-c2ccc([N+](=O)[O-])cc2)o1)NC(=O)c1ccccc1,21,6,-9,7,-1
CCOC(=O)c1sc(NC(=S)NC(=O)C2CC2)cc1C,18,23,2,21,72*
O=C(CSc1nccc(-c2cccs2)n1)Nc1cccc(Cl)c1,0,16,-24,-1,-1
[O-]/[N+](=C\c1ccco1)c1ccc(Cl)cc1,-9,99*,-1,54,4
CN(C)CCCN(C(=O)c1cc2ccccc2oc1=O)c1nc2ccc(F)cc2s1,44,-27,-2,-18,1
Cc1cc(Cl)c(S(=O)(=O)NC2CCCC2)cc1OCC(N)=O,-5,-3,·,1,0
CCCn1c(SCC(=O)c2cc(OC)ccc2OC)nnc1C(C)C,-13,90*,-1,48,-1
O=C(NCCN1CCOCC1)c1ccc(Cl)cc1O,0,-2,0,-6,-1
SMILES,T cruzi repl,HSF-1 act,Calb FLC,HSF1 inhib,HIF act
Cc1csc(=Nc2ccc(S(=O)(=O)N3CCOCC3)cc2)n1Cc1ccco1,20,5,-2,4,0
O=C(O)c1ccc(N/N=C/c2ccc(C(F)(F)F)cc2)cc1,3,-68,10,-66*,-6
Cc1ccc(-c2nc3ccc([N+](=O)[O-])cc3[nH]2)cc1,-10,61*,-40,50,-5
O=C(Nc1nnc(-c2ccc(Br)cc2)o1)c1cccc(N2C(=O)CCC2=O)c1,-9,12,7,-3,-28
CCOc1ccc(CN(C)CC(O)COC(c2ccc(OC)cc2)c2ccc(OC)cc2)cc1 (stereo unspecified),43,57*,1,26,1
COc1cc(C(=O)Nc2ccccc2NC(=O)c2cc(OC)c(OC)c(OC)c2)cc(OC)c1OC,25,-73,-2,-69*,0
